Residue numbers refer to the chain shown, from its start.
Columns and labels:
Details in all cases: stereoisomer not certain
[1] = biological target: T1, OR52N4 (Homo sapiens) (UniProt Q8NGI2)
T1 sequence (whole entry): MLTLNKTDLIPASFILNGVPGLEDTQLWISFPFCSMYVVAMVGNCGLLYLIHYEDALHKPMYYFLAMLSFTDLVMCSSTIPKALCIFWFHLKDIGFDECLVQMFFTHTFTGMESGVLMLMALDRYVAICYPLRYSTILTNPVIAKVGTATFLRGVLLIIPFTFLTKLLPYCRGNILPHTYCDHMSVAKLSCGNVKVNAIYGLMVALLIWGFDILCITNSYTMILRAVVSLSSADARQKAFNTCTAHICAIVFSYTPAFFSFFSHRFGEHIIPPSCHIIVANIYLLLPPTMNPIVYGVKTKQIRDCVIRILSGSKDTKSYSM
In short: (§1)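 Transient luciferase assays in mammalian cell lines were common, though methods varied by source. The values come from published papers and their supplementary material, with extra details from the original authors when needed. Responsive refers to a measured signal the original authors judged statistically different from baseline, and non-responsive (inactive) to the remainder.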

[2] = biological target: T2, OR52N5 (Homo sapiens) (UniProt Q8NH56)
T2 sequence (whole entry): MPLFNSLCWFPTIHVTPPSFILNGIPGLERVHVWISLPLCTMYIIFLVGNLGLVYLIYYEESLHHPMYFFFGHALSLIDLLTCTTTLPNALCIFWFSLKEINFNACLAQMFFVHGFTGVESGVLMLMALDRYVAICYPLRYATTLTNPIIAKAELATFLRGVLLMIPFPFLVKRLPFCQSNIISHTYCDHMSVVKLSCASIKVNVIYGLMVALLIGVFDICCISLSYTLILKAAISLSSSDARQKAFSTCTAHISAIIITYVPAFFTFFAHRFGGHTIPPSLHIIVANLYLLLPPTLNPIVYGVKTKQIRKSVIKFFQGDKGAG
In short: as §1

[3] = biological target: T3, OR52R1 (Homo sapiens) (UniProt Q8NGF1)
T3 sequence (whole entry): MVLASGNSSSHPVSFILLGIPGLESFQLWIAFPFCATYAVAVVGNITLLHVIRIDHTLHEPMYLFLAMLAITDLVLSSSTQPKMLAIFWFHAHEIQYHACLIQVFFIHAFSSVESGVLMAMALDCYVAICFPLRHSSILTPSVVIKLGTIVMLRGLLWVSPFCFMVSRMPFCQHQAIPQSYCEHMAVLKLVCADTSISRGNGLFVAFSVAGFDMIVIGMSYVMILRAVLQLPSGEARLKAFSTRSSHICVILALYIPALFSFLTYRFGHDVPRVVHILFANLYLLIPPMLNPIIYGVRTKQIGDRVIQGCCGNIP
In short: as §1

[4] = biological target: T4, OR52W1 (Homo sapiens) (UniProt Q6IF63)
T4 sequence (whole entry): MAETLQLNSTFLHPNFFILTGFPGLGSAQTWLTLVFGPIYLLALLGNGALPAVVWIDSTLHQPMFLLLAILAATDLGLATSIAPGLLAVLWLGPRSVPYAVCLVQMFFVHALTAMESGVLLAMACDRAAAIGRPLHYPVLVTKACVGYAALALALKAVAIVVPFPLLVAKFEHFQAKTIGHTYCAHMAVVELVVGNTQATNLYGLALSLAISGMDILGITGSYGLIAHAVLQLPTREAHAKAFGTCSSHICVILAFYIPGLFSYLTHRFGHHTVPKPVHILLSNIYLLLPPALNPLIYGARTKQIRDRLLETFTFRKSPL
In short: as §1

[5] = biological target: T5, OR56A1 (Homo sapiens) (UniProt Q8NGH5)
T5 sequence (whole entry): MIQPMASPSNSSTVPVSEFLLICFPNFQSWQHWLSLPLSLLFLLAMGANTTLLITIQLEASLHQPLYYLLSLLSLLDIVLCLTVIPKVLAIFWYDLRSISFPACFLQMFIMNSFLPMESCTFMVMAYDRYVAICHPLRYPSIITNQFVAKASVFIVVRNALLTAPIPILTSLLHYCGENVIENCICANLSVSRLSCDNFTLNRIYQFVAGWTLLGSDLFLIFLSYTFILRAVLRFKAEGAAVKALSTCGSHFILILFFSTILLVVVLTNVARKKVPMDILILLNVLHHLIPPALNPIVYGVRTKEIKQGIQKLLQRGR
In short: as §1

[6] = biological target: T6, OR56A3 (Homo sapiens) (UniProt Q8NH54)
T6 sequence (whole entry): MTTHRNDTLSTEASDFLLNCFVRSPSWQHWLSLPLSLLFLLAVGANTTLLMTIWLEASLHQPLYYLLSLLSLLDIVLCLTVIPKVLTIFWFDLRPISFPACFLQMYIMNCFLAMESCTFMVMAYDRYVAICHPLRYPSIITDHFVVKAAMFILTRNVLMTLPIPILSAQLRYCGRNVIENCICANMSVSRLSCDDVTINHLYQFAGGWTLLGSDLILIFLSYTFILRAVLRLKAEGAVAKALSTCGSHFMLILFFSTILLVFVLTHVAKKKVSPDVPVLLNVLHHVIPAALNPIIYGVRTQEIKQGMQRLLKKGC
In short: as §1

[7] = biological target: T7, OR56A5 (Homo sapiens) (UniProt P0C7T3)
T7 sequence (whole entry): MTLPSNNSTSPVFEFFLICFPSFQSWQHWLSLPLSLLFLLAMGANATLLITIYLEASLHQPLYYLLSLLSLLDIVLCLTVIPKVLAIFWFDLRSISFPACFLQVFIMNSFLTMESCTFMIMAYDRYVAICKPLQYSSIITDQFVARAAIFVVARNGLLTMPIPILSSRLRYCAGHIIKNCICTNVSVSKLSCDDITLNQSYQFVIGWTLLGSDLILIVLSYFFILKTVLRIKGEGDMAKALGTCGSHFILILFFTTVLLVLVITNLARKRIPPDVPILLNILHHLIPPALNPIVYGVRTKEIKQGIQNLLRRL
In short: as §1

[8] = biological target: T8, OR56B1 (Homo sapiens) (UniProt Q8NGI3)
T8 sequence (whole entry): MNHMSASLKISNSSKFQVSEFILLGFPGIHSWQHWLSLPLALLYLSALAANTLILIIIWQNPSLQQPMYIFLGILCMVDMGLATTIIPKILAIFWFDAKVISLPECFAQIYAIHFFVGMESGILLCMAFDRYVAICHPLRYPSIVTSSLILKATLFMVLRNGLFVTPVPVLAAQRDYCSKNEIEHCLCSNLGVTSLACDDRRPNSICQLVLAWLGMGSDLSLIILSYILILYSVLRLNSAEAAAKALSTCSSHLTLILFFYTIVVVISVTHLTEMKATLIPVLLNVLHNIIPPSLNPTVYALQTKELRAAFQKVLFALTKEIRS
In short: as §1

[9] = biological target: T9, OR56B4 (Homo sapiens) (UniProt Q8NH76)
T9 sequence (whole entry): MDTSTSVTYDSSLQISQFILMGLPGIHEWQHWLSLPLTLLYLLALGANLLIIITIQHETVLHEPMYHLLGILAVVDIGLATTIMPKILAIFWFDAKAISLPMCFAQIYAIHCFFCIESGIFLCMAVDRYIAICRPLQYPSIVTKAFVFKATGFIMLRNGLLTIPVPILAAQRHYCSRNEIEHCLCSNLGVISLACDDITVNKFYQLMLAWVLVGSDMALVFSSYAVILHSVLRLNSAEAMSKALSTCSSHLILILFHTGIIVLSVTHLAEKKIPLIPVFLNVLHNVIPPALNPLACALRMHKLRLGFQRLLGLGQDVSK
In short: as §1

[10] = biological target: T10, OR5A1 (Homo sapiens) (UniProt Q8NGJ0)
T10 sequence (whole entry): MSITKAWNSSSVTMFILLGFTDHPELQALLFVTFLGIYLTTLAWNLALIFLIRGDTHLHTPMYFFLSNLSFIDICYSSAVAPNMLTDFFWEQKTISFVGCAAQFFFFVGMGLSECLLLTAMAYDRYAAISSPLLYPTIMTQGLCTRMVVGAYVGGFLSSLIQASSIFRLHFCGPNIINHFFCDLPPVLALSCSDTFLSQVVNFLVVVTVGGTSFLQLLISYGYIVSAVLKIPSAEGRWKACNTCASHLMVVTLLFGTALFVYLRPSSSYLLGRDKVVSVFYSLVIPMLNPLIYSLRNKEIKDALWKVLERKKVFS
In short: as §1

[11] = tested on: T11, OR5A1 D183N
T11 sequence (whole entry): T10 sequence (whole entry) with D183N
In short: as §1

[12] = biological target: T12, OR5A2 (Homo sapiens) (UniProt Q8NGI9)
T12 sequence (whole entry): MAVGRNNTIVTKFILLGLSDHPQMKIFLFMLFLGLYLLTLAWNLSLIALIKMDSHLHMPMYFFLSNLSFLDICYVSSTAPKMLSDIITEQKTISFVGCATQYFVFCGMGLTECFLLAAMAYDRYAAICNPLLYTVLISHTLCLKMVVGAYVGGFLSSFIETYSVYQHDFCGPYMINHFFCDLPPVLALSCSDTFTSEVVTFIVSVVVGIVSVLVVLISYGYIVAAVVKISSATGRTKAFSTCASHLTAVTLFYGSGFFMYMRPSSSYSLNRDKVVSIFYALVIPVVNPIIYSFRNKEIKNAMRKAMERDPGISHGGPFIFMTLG
In short: as §1

[13] = biological target: T13, OR5AC2 (Homo sapiens) (UniProt Q9NZP5)
T13 sequence (whole entry): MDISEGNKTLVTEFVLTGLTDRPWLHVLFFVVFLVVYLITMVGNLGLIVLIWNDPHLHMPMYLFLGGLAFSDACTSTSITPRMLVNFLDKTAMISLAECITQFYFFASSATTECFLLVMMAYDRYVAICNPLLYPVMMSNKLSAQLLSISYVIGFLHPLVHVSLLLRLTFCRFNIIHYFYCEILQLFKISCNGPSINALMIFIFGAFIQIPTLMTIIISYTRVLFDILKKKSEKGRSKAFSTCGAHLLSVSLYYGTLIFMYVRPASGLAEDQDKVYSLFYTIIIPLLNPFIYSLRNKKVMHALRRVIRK
In short: as §1

[14] = biological target: T14, OR5AK2 (Homo sapiens) (UniProt Q8NH90)
T14 sequence (whole entry): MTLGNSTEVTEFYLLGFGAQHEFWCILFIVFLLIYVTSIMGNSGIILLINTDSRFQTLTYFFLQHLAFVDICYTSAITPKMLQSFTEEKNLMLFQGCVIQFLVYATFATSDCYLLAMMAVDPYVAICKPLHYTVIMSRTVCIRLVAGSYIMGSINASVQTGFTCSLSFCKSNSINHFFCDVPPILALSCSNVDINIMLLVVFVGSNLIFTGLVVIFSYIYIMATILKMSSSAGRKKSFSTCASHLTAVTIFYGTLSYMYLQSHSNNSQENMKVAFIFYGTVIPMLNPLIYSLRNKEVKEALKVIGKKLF
In short: as §1

[15] = biological target: T15, OR5AN1 (Homo sapiens) (UniProt Q8NGI8)
T15 sequence (whole entry): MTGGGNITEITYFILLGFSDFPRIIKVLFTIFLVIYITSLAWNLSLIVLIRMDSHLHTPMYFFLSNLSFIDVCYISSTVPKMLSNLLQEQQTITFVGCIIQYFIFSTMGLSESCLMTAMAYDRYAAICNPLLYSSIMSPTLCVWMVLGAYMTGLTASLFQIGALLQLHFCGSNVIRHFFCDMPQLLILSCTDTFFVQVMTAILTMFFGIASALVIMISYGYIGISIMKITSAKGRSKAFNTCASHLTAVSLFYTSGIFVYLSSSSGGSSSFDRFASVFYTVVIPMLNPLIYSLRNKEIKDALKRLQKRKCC
In short: as §1

[16] = biological target: T16, OR5AP2 (Homo sapiens) (UniProt Q8NGF4)
T16 sequence (whole entry): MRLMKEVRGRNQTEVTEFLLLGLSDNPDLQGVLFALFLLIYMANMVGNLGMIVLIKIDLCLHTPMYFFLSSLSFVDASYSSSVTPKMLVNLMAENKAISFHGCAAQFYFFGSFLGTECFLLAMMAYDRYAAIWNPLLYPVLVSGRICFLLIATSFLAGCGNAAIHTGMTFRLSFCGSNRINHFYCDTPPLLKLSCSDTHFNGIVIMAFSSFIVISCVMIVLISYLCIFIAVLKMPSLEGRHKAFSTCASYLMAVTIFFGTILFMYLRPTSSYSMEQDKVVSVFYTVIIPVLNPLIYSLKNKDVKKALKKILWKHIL
In short: as §1

Measured: odorant receptor agonist call

CCC1OC(=O)C(O)=C1C (stereo not drawn)
inactive: [1] | [2] | [3] | [4] | [5] | [6] | [7] | [8] | [9] | [10] | [11] | [12] | [13] | [14] | [15] | [16]

CC(C)CCCC(C)(C)O
inactive: [13]

CC1=NC(C)C(C)S1 (stereo not drawn)
inactive: [1] | [2] | [3] | [4] | [5] | [6] | [7] | [8] | [9] | [10] | [11] | [12] | [13] | [14] | [15] | [16]
